bIAP activator: increases bovine intestinal alkaline phosphatase activity. activation factor at 20 µM. 200,000 compounds, 0.17% hits. purified bovine IAP, CDP-star luminescence, 30 min; active compounds read high; fold of DMSO-control signal, blank-subtracted;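 active = activation factor of 2 or more at 20 µM, a signal rise over negative controls twice the positive control's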
hIAP inh: blocks human intestinal alkaline phosphatase; P09923; purified IAP, CDP-Star luminescence, 30 min; inhibition, % at 10 µM; 330,000 compounds, 0.12% hits; AID 2544;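 active = inhibition reaching a set limit with compound at 10 µM in the primary screen, cut at about 35% in these data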;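 also: plate controls were DMSO wells with enzyme for no effect and no-enzyme buffer wells for full effect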
Target sequence (P09923 whole entry, looked up): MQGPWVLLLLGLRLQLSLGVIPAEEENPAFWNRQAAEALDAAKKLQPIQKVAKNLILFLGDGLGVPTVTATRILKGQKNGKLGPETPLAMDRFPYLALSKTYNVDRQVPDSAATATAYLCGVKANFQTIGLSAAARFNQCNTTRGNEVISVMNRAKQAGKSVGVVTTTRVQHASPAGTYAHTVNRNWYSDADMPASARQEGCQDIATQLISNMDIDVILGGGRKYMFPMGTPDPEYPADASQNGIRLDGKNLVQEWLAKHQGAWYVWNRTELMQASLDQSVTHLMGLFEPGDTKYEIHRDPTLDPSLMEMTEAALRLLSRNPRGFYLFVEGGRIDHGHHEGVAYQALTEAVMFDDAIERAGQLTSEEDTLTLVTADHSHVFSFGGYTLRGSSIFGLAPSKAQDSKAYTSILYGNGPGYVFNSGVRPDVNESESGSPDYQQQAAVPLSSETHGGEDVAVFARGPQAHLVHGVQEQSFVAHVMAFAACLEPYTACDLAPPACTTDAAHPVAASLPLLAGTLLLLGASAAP
bIAP inh: blocks bovine intestinal alkaline phosphatase activity | purified bovine IAP, CDP-star luminescence, 30 min | inhibition, % at 20 µM | 190,000 tested, under 10 active;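 active = over 50% inhibition of intestinal alkaline phosphatase at 20 µM in the single-dose screen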
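System: purified bovine intestinal alkaline phosphatase (IAP) enzyme; Input: IAP diluted 1/65,000,000 in the well; Measured by: CDP-star luminescence signal; Compound dosing: 20 µM single dose; Incubation: 30 min reaction at room temperature.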
mIAP block: blocks mouse intestinal alkaline phosphatase. purified mouse IAP, CDP-Star luminescence, 30 min. inhibition, % at 10 µM. 330,000 compounds, 0.2% hits. AID 2806;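 active = inhibition of at least 40% at 10 µM in the primary screen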;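 also: plate controls were DMSO with enzyme for no effect and no enzyme wells for full effect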
hIAP act: increases human intestinal alkaline phosphatase activity; P09923; purified human IAP, CDP-Star luminescence, 30 min; active compounds read high; 1 = vehicle-only enzyme, 0 = enzyme-free background; activation factor at 10 µM; 330,000 compounds, 0.16% hits; AID 2524;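 active = activation factor of the enzyme at least 2-fold when tested at 20 µM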
mIAP activ: increases mouse intestinal alkaline phosphatase activity | muIAP, CDP-Star luminescence, 30 min; active compounds read high; 1 = vehicle-only enzyme signal, 0 = enzyme-free wells | activation factor at 10 µM | 330,000 compounds, 0.24% hits;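 active = activation factor of at least 2 at 20 µM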
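System: Mouse IAP enzyme | Also added: CDP-Star substrate | Dosing: Compounds dispensed in DMSO | Schedule: 30 min enzyme-substrate-compound incubation at room temperature | Technique: Chemiluminescence readout | Control set: DMSO-only wells and no-enzyme negative control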
hIAP act confirm: human IAP activation confirmation; AID 434926; purified IAP, CDP-Star luminescence, 30 min; active compounds read low; activation (%Activity, negative = activation), % at 8.3 µM; 880 compounds, 10% hits; shares compounds with hIAP act;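 active = at least twofold enzyme activation in any of six single-dose repeats, which the averaged readout prints as negative percent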
mIAP inh confirm: mouse IAP inhibition confirmation; shares compounds with mIAP block; purified mouse IAP, CDP-Star luminescence, 30 min; inhibition, % at 10 µM; 11,000 compounds, 4.7% hits; AID 434971;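 active = inhibition of at least 40% at 10 µM in either of the two replicates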;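 also: plate controls were DMSO wells with enzyme for no effect and buffer wells lacking enzyme for full effect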
The depositor's hits bear a star; i = inactive; . = no result given. In the library only some 0.77% were active in any assay of this set; here they are far more common.

SMILES	bIAP activator	hIAP inh	bIAP inh	mIAP block	hIAP act	mIAP activ	mIAP inh confirm	others
CC(=O)NNC(=O)CN1C(=O)CN=C(c2ccccc2)c2cc(Br)ccc21	1.3	-20	-26	18	1.2	0.82	.
Cc1ccc(N2C(=O)/C(=C/c3ccc(CN(CCC#N)S(C)(=O)=O)o3)C(=O)NC2=S)cc1	1	6	-1	47*	0.94	0.53	44*
COc1cc(/C=C/[N+](=O)[O-])ccc1O	0.9	24	11	46*	0.76	0.54	.
NC(Cc1cc(O)c(O)cc1O)C(=O)O (configuration not stated)	.	-17	.	84*	1.2	0.17	88*
Cc1ccc(/C=C2/C(=O)NC(=O)N(C)C2=O)cc1	1	-13	-5	1	1.1	0.99	.
CN1C(=O)NC(=O)/C(=C/c2ccc([N+](=O)[O-])s2)C1=O	.	0	.	46*	1	0.54	45*
CCN(CC)c1ccc(/C=C2\C(=O)NC(=O)N(Cc3ccco3)C2=O)cc1	0.9	5	14	49*	0.95	0.51	53*
Brc1ccc2[nH]cc(/C=N/N3CCCCC3)c2c1	1	13	1	1	0.87	0.99	.
COc1ccc(OC)c(N2C(=O)NC(=O)/C(=C\c3ccc([N+](=O)[O-])s3)C2=O)c1	1	16	-2	28	0.84	0.72	.
CCOc1ccc(C2(C#N)CC[N+](C)(C)CC2)cc1	1	-18	3	-2	1.2	1	.
Nc1nonc1C(=O)N/N=C/c1ccc([N+](=O)[O-])o1	1	-2	4	55*	1	0.45	72*
CCN(CC)c1ccc(/C=C2/C(=O)NC(=O)N(Cc3ccco3)C2=O)cc1	0.8	-9	20	61*	1.1	0.39	46*
O=C1CC(c2ccccc2)CN1 (configuration not stated)	.	4	.	1	0.95	0.99	.
CCN1C[C@@]2(COC)C3[C@@H](OC)[C@H]4[C@@H]1[C@@]3(C1C[C@H]3[C@H](OC(C)=O)C1[C@]4(OC(C)=O)C[C@H]3OC)[C@@H](OC)C[C@H]2OC(C)=O (some centres not stated)	.	-6	.	-10	1.1	1.1	.
C=CCN1C(=O)NC(=O)/C(=C\c2ccc(-c3ccccc3[N+](=O)[O-])o2)C1=O	1	-7	0	11	1.1	0.89	.
Cc1cccc(C(O)(C(=O)NNC(=O)CN2CCN(C)CC2)c2cccc(C)c2)c1	2.3*	-75	-129	0	1.7	1	.
O=C(O)Cn1cc(/C=C2\C(=O)NC(=O)N(Cc3ccco3)C2=O)c2ccccc21	1.1	1	-8	57*	0.99	0.43	58*
O=C(NC1CCCCC1)Oc1cc2oc(=O)sc2cc1Cl	.	-8	.	61*	1.1	0.39	76*
CCOc1ccc2nc(N=Nc3c(O)[nH]c(=S)[nH]c3=O)sc2c1	0.7	16	34	44*	0.84	0.56	.
N/C(=N\[N+](=O)[O-])N/N=C/c1ccc(O)cc1	1	17	-2	2	0.83	0.98	.
CC(C)Cc1nnc(NC(=O)CCC(=O)N2CCC3(CC2)OCCO3)s1	.	-133	.	-7	2.3*	1.1	.	hIAP act confirm=-77
O=C1NC(=O)N(Cc2ccccc2)C(=O)/C1=C/C=C/c1ccco1	.	1	.	57*	0.99	0.43	66*
Cc1ccc(CN2C3CCCC2CC(NC(=O)Nc2cccc(F)c2)C3)cc1 (configuration not stated)	6.7*	-117	i	i	2.2*	11*	-348	hIAP act confirm=-4
CN1C(=O)C(c2ccccc2)C(=O)N(C)C1=O	.	-4	.	-4	1	1	.
CN(C)c1nc(-c2ccccc2)[n+](C)s1	1	42*	1	6	0.58	0.94	.	hIAP act confirm=7
SMILES	bIAP activator	hIAP inh	bIAP inh	mIAP block	hIAP act	mIAP activ	mIAP inh confirm	others
N[C@@H](CCl)C(=O)O	.	-28	.	-5	1.3	1.1	.
CN/C=C(/Cl)P(=O)(OC(C)C)OC(C)C	.	4	.	0	0.96	1	.
Cc1cccc(OCCn2cccc2/C=C2/C(=O)NC(=O)N(Cc3ccco3)C2=O)c1	.	10	.	40*	0.9	0.6	57*
COC(=O)C1=C(c2ccccc2)C[C@@H]2CC[C@H]1N2C(=O)NCc1ccc(F)cc1	.	-9	.	-6	1.1	1.1	.
Cc1nn(Cc2ccc(Cl)cc2Cl)c(Cl)c1C(=O)Nc1ccc(OC(F)F)cc1	1	5	2	0	0.95	1	.
O=C1NC(=O)N(c2ccccc2F)C(=O)/C1=C/c1ccc(Sc2nc3ccccc3[nH]2)o1	0.9	.	13	.	.	.	.
COc1cccc(CCNCc2c(F)cccc2F)c1	1.1	-5	-8	-10	1.1	1.1	.
O=C1NC(=S)NC(=O)C1=Cc1ccc2c(c1)CCN2CCCCl	.	-2	.	66*	1	0.34	73*
CN(C)P1(N(C)C)=Nc2c(c(N)nn2C)C(c2ccccc2)=N1	1	-1	-1	-3	1	1	.
CCOC(=O)c1c(-n2c(C)cc(C=C3C(=O)NC(=S)NC3=O)c2C)sc2c1CCCC2	0.5	-2	.	51*	1	0.49	.
Cc1ccc(-c2nc(N3CCOCC3)s[n+]2-c2ccccc2)cc1	0.9	.	8	.	.	.	.
O=C1NC(=S)NC(=O)C1C/C=C/c1ccccc1	1	5	-5	42*	0.95	0.58	.
O=C1NC(=O)N(Cc2ccco2)C(=O)/C1=C\c1cccn1CCOc1ccc(Cl)cc1	0.9	-12	15	49*	1.1	0.51	50*
CN1CCN(c2ccc(C(N)=O)cc2N)CC1	0.9	4	5	17	0.96	0.83	.
CN(C)c1ccc(/C=C2/C(=O)NC(=O)N(Cc3ccco3)C2=O)cc1	0.8	-8	21	48*	1.1	0.52	48*
O=[N+]([O-])c1cc(S(=O)(=O)c2ccc(O)c([N+](=O)[O-])c2)ccc1O	0.7	0	29	63*	1	0.37	53*
COc1ccc(-c2nc3ccccc3c(=O)n2-c2cccnc2)cc1	0.9	11	7	5	0.89	0.95	.
COc1ccc(N2C(=O)NC(=O)/C(=C\c3ccc([N+](=O)[O-])s3)C2=O)cc1	1	5	2	23	0.95	0.77	.
